Data set [1] concerns the target T1, 3-phosphoinositide-dependent protein kinase 1 (Homo sapiens, UniProt O15530).
T1 sequence (O15530 whole entry): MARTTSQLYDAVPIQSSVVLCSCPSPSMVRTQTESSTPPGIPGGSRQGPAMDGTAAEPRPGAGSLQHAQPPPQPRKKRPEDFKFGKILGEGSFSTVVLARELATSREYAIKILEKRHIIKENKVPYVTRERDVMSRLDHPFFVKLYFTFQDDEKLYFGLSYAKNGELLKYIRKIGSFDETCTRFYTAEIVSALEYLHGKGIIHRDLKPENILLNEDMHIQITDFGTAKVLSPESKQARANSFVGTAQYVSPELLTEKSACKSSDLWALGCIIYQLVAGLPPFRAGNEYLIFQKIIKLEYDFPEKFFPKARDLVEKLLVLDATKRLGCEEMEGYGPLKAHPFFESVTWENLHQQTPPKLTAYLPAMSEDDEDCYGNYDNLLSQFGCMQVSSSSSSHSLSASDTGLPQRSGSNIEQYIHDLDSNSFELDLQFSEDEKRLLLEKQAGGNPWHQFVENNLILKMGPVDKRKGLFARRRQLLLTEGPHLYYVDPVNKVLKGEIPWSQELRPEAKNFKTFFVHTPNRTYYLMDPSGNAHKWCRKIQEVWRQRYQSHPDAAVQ
Briefly: Inhibition of PDK1-mediated AKT1 phosphorylation at T308 in human H460 cells after 2 hrs by ELISA. Format: cell-based. The method, boiled down: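 Cells seeded at 50,000 per well and left to adhere overnight. Inhibitor was added as a 3-fold serial dilution from 0.0169 nM to 10 μM for 2 h, then cells were lysed. Lysates were tested in a commercial pAKT-T308 sandwich ELISA per the kit protocol. IC50 from duplicates, each run repeated at least twice.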
For orientation: In an ELISA, binding on a coated surface is turned into a signal by an enzyme label.

Data set [2] is described as follows: Inhibition of recombinant GST-tagged P70S6K using 5FAM-KRSRTRTDSYSAGQ-COOH as substrate by fluorescence based assay. The method, boiled down: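 GST-tagged P70S6K (a.a. 1-421) at 5 nM, 50 μM ATP, 5 μM 5FAM-peptide. Product separated from substrate by charge (electrophoretic mobility shift, −2500/−500 V). Duplicates, nonlinear regression fit.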
For data set [3], the target named is MAP kinase-activated protein kinase 2 (Homo sapiens) (UniProt P49137). The data set is described as follows: Inhibition of MAPKAPK2 at 1 uM.
MAP kinase-activated protein kinase 2 (Homo sapiens), sequence (P49137 whole entry, looked up): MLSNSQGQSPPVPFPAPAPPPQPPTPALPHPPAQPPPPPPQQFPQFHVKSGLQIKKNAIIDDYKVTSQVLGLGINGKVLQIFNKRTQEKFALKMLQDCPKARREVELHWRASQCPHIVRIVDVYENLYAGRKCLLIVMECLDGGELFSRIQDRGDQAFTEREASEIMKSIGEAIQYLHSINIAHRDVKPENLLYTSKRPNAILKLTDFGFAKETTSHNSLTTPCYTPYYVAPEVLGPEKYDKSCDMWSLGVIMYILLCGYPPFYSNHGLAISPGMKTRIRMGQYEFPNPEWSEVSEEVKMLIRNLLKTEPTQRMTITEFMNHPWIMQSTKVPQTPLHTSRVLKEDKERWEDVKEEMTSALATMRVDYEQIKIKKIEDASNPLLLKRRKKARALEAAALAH
Data set [4] deals with Serine/threonine-protein kinase mTOR (Homo sapiens, UniProt P42345). Briefly: Inhibition of GST-tagged mTOR assessed as phosphorylation at Thr46 in GFP-4E-BP1 substrate by TR-FRET assay. The method, boiled down:
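GST-tagged mTOR (aa 1360-2549) at 1 nM, with 0.4 μM GFP-4E-BP1 and 40 μM ATP. Buffer: 50 mM Hepes pH 7.4, 10 mM MgCl2, 1 mM EGTA, 0.01% Tween-20, at about 22 °C. A terbium anti-phospho-Thr46 antibody was added at the end, and the read-out was TR-FRET. Duplicate data fitted by nonlinear regression. Concentrations are final.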
(In general: TR-FRET usually uses a lanthanide donor and a delayed reading to cut background.)

For data set [5], the target named is T2, Aurora kinase A (Homo sapiens) (UniProt O14965).
T2 sequence (whole entry): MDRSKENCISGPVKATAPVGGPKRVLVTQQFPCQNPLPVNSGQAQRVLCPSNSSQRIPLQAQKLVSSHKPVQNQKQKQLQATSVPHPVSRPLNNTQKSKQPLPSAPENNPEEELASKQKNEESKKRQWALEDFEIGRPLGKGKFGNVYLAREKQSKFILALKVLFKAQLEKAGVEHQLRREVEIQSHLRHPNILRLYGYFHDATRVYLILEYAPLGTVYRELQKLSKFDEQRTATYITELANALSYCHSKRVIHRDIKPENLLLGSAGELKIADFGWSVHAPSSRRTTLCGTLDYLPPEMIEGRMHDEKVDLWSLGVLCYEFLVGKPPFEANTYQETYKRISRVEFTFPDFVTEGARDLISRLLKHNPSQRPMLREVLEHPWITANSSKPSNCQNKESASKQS
Briefly: Inhibition of STK6 at 1 uM.

Data set [6] is described as follows: Inhibition of PRKCB2 at 1 uM.
The target of data set [7] is Ephrin type-A receptor 2 (Homo sapiens) (UniProt P29317). Briefly: Inhibition of EPHA2 at 1 uM.
Data set [8] has as its target Serine/threonine-protein kinase MARK1 (Homo sapiens, UniProt Q9P0L2). Briefly: Inhibition of MARK1 at 1 uM.
Data set [9] has as its target T3, Aurora kinase A (Homo sapiens, UniProt O14965).
T3 sequence (O14965 whole entry): T2 sequence (whole entry)
The data set is described as follows: Inhibition of Aurora A.

The target in data set [10] is Casein kinase II subunit alpha' (Homo sapiens) (UniProt P19784). Briefly: Inhibition of CSNK2A2 at 1 uM.
The target of data set [11] is T1, 3-phosphoinositide-dependent protein kinase 1. The data set is described as follows: Inhibition of recombinant human His-tagged PDK1 catalytic domain using Ac-Sox-PKTFCGTPEYLAPEVRREPRILSEEEQEMFRDFDYIAD-NH2 as substrate by fluorescence-based spectrophotometry.
The nature of data set [12]: Solubility of the compound at pH 6.5. Format: physicochemical. Conditions: buffer.
The target in data set [13] is Epidermal growth factor receptor (Homo sapiens) (UniProt P00533). The data set is described as follows: Inhibition of EGFR at 1 uM.
Data set [14] deals with Casein kinase I isoform alpha (Homo sapiens) (UniProt P48729). Briefly: Inhibition of CSNK1A1 at 1 uM.
Casein kinase I isoform alpha (Homo sapiens), sequence (P48729 2-337 limits assumed): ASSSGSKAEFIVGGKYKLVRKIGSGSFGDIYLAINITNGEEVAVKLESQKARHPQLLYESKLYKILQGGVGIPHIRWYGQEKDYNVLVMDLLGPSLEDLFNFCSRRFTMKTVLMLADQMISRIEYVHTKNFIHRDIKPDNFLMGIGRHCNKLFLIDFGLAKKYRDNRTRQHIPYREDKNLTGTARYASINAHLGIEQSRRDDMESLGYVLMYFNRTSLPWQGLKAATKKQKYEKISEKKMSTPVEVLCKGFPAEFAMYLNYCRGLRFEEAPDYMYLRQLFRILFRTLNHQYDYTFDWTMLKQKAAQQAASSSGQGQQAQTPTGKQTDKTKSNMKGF
For data set [15], the target named is T4, Serine/threonine-protein kinase Nek2 (Homo sapiens) (UniProt P51955).
T4 sequence (whole entry): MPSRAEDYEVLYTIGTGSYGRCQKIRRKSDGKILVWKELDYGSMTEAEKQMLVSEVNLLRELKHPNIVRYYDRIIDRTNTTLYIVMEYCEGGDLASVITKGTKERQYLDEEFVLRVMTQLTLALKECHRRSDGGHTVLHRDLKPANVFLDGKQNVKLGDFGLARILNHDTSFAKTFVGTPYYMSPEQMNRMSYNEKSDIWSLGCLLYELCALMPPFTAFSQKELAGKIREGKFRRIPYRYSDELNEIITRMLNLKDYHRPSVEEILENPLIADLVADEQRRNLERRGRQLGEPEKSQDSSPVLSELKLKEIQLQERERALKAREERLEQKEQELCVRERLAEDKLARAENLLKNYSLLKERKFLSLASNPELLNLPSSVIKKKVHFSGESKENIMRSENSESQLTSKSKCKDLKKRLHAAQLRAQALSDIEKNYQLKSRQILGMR
The data set is described as follows: Inhibition of NEK2 at 1 uM.

Data set [16] concerns the target Insulin receptor (Homo sapiens) (UniProt P06213). Briefly: Inhibition of INSR at 1 uM.
Data set [17] deals with Tyrosine-protein kinase Lck (Homo sapiens) (UniProt P06239). The data set is described as follows: Inhibition of LCK at 1 uM.
Tyrosine-protein kinase Lck (Homo sapiens), sequence (P06239 2-509 limits assumed): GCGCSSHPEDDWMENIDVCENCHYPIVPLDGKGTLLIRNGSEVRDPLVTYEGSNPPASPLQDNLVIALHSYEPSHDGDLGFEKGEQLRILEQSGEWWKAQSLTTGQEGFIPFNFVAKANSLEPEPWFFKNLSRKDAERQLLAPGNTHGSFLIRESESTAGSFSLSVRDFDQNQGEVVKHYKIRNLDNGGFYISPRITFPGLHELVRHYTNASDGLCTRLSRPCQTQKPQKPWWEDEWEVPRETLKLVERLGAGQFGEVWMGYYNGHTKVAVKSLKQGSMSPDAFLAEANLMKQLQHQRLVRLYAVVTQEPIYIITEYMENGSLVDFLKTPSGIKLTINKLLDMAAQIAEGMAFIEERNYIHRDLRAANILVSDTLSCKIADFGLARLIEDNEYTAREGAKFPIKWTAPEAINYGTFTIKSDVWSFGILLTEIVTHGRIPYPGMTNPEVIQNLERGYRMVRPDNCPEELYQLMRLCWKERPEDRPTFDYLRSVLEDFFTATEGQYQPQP
Data set [18] has as its target Rho-associated protein kinase 1 (Homo sapiens) (UniProt Q13464). Briefly: Inhibition of ROCK1 at 1 uM.

Converted amounts (≈) assume the structure as drawn.

The results in this text go back to ChEMBL document CHEMBL1938337, “Discovery of novel, potent, and selective inhibitors of 3-phosphoinositide-dependent kinase (PDK1)” (J Med Chem, 2011).

Insulin receptor (Homo sapiens), sequence (P06213 28-758 limits assumed): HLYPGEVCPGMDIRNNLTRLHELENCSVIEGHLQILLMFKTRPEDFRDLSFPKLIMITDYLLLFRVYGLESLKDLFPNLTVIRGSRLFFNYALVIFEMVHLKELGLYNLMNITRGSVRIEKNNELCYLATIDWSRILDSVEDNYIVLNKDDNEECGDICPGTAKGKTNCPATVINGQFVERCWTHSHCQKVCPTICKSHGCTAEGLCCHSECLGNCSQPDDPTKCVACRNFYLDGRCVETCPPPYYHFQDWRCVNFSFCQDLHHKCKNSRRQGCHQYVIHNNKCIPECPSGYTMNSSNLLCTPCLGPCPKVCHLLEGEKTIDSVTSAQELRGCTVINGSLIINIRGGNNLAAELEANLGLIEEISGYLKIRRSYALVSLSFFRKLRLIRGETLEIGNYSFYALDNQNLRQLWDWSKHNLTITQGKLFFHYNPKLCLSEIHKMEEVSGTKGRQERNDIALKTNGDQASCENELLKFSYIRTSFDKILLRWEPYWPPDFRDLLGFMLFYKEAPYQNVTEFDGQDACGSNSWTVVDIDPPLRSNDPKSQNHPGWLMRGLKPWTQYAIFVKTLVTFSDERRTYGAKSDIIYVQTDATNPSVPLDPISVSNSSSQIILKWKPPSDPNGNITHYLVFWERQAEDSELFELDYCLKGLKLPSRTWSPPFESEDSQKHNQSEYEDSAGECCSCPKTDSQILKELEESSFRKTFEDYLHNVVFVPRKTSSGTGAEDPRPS
Insulin receptor (Homo sapiens), sequence (P06213 763-1382 limits assumed): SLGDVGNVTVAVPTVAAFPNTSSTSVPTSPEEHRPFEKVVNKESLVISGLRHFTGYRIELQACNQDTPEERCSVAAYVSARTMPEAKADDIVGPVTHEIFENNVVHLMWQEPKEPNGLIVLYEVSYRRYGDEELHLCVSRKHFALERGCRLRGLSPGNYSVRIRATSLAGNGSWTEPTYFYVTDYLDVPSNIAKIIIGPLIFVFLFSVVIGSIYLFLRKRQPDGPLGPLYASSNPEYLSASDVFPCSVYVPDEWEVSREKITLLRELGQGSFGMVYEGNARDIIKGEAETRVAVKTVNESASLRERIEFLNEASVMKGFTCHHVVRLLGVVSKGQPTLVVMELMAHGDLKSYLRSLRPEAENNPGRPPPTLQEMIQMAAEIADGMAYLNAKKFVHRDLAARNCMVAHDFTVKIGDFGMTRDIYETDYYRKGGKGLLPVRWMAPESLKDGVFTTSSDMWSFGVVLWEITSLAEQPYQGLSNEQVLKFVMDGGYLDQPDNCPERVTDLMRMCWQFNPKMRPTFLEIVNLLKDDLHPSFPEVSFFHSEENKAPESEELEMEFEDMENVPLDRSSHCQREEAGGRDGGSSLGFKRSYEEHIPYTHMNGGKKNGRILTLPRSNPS
Serine/threonine-protein kinase MARK1, sequence (Q9P0L2 whole entry, looked up): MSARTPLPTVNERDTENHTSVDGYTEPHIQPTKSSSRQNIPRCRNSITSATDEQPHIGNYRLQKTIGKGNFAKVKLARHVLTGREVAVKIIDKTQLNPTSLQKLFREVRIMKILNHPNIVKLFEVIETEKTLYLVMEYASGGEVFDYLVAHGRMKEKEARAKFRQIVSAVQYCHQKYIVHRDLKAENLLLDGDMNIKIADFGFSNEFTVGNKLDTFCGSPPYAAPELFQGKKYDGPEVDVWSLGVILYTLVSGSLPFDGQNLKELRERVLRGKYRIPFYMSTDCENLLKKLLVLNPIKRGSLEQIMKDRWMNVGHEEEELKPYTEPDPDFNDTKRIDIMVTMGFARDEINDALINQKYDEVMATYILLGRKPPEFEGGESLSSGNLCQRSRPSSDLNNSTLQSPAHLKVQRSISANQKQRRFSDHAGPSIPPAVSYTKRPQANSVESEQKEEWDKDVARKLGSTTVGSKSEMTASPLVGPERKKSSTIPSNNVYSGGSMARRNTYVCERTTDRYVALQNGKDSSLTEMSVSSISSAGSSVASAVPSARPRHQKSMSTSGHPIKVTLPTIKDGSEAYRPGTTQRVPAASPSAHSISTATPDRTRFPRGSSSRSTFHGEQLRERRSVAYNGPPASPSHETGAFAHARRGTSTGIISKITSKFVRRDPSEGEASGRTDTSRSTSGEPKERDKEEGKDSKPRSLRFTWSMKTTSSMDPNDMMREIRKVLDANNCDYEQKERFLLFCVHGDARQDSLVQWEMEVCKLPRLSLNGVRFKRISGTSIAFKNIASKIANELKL
Rho-associated protein kinase 1 (Homo sapiens), sequence (Q13464 2-1354 limits assumed): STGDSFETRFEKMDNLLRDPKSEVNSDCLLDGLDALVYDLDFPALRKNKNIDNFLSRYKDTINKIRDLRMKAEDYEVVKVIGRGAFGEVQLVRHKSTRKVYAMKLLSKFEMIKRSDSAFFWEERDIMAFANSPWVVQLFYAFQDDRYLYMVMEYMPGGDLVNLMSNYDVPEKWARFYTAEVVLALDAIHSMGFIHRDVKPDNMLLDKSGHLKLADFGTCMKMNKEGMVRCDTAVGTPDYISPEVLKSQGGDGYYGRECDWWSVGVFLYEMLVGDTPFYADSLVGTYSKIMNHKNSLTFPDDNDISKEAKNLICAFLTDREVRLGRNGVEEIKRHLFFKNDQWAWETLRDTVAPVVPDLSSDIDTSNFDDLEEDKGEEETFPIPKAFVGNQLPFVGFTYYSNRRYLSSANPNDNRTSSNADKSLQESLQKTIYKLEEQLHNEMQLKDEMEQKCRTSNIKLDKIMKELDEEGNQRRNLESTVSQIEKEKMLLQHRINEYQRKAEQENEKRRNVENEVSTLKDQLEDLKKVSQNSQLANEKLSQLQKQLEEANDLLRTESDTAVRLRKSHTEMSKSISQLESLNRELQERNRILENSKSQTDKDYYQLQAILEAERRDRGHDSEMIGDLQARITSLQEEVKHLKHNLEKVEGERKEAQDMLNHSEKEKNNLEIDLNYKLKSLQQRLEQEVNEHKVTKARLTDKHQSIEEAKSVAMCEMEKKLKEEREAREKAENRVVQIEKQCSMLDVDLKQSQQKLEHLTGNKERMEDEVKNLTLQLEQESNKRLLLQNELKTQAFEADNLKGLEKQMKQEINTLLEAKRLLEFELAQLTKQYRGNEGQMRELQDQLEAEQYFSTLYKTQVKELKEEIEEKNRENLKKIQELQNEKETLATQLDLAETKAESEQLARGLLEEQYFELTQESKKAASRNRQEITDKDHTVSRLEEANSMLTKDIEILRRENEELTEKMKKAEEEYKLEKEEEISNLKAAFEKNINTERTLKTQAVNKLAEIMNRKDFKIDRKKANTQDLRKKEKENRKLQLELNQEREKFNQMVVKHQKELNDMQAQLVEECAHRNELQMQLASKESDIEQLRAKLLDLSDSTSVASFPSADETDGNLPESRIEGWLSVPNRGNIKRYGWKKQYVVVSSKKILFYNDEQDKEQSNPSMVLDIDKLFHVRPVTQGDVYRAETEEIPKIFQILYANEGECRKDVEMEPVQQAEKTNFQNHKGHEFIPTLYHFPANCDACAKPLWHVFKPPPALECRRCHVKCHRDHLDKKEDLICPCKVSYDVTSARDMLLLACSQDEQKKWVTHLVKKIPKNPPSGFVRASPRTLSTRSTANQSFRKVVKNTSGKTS

In the case of `CC(=O)N1CC[C@@H](Nc2cncc(C(=O)c3cn(C(C)C)c4ncnc(N)c34)n2)[C@H]1c1ccccc1`, the IC50 in data set [1] came to 320 nM; in data set [9], 820 nM. The Ki in data set [2] came out at 3600 nM; in data set [4] it was 3900 nM; in [11], 1.4 nM. Besides, the inhibition was found to be 6% in data set [3]; 54% in data set [5]; 1% in data set [6]; 3% in data set [7]; 47% in data set [8]; 2% in data set [10]. Moreover, the inhibition was -2% in data set [13]; 7% in data set [14]; -3% in data set [15]; 4% in data set [16]; 11% in data set [17]; -5% in data set [18]. In addition, the solubility in data set [12] worked out at 510 µM (≈ 247 µg/mL).
Consider `CC(C)n1cc(C(=O)c2cncc(N[C@@H]3CCN(C=O)[C@@H]3c3ccc(F)cc3)n2)c2c(N)ncnc21`, for which the 50% inhibitory concentration (IC50) in [1] came out at 120 nM; in [9], 140 nM. Further, the Ki in [2] was 890 nM; in data set [4], 2800 nM; in data set [11], 0.7 nM. Besides, the inhibition in [3] was found to be 6%; in data set [5], 81%; in data set [6], 14%; in data set [7], 7%; in [8], 84%; in data set [10], 4%. Further, the inhibition in data set [13] was found to be 7%; in data set [14] it was 7%; in data set [15], 3%; in [16], 4%; in data set [17], 27%; in data set [18], 4%. For the same compound, in data set [12], the solubility came out at 290 µM (≈ 142 µg/mL).
With `CC(=O)N1CC[C@@H](Nc2cncc(C(=O)c3cn(C(C)C)c4ncnc(N)c34)n2)[C@H]1c1ccc(F)cc1`, the results for the IC50 in data set [1] and in data set [9] were 160 nM and 460 nM, respectively. Further, the Ki is 10000 nM in data set [2], 2600 nM in [4] and 1.4 nM in data set [11]. Also, the inhibition worked out at 2% in [3]; 80% in data set [5]; 15% in [6]; 1% in data set [7]; 74% in [8]; 8% in [10]. For the same compound, the inhibition was 1% in data set [13]; 4% in data set [14]; -2% in [15]; 3% in data set [16]; 22% in data set [17]; 5% in data set [18]. The concentration in solution in data set [12] (solubility) was 390 µM (≈ 196 µg/mL).

In general, IC50 refers to the concentration at which inhibition is half-maximal. High values mean weaker potency in that assay, low ones greater potency in that assay. In general, Ki refers to the dissociation constant of the complex between target and ligand, obtained from inhibition or displacement. The term inhibition denotes the relative decrease from the control value, in per cent. Usually solubility stands for the dissolved amount per volume that the medium holds. Lower therefore signals little dissolved substance.
